Screens as filed in PubChem BioAssay.
WT yeast gro inh – growth inhibition of WT yeast, mitochondrial fusion screen. mitochondrial fusion phenotypic screen, WT strain. inhibition, % at 10 µM. 190,000 compounds, 2.1% hits; in the data active = inhibition above about 58%; tested in S. cerevisiae
Diaph inh CS – diaphorase inhibition or chemical oxidation counter-screen; inhibition, % at 20 µM; diaphorase resazurin-to-resorufin fluorescence, NADH, 16 min; bacterial (C. kluyveri) enzyme, not human; AID 1217; 190,000 compounds, 0.69% hits;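 active = primary screen inhibition at 20 µM above a set limit, cut at about 50% in these data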;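 also: plate controls were DMSO with full reaction for no effect and wells lacking NADH for full effect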
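Test system: bacterial diaphorase enzyme (C. kluyveri); Quantity: 0.14 U/mL diaphorase, enzyme working solution; Times: reaction incubation of 16 min at room temperature; Measured by: fluorescence of resorufin formed from resazurin, Ex 544/Em 590 nm; Benchmarks: positive control minus NADH, DMSO neutral control.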
Diaph act CS – counter-screen for diaphorase-based assays: diaphorase activators and chemical reducers; activation factor at 20 µM; AID 1229; Diaphorase/resazurin coupled assay, resorufin fluorescence, 16 min; active compounds read high; 1 = vehicle wells, 0 = NADH-free wells; 190,000 compounds, 0.005% hits;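 active = diaphorase activity raised at least twofold by the compound at 20 µM; inactive = activation factor below 2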
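System – purified diaphorase enzyme from Clostridium kluyveri · Input – enzyme 0.07 U/mL final · Also added – final NADH 0.114 mM, resazurin 0.1 mM · Measured by – fluorescence of resorufin, 544 nm excitation, 590 nm emission · Timing – 16 min enzyme reaction, ambient temperature · Measure – resorufin increase flagging diaphorase activators or reducers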
ROMK primary – modulators of human ROMK potassium channel. 130,000 compounds, 2% hits. P48048. B-score at 10 µM. Tet-inducible ROMK, thallium flux fluorescence; actives lie on both sides;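 active = signal ratio slope over the read window, or its plate-corrected B-score, at least 3 SD from the plate mean, either direction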;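 also: B-score of the F/F0 ratio slope over 7 to 12 s after thallium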
Lmaj promast – inhibitors of Leishmania major promastigote growth; Leishmania major promastigotes, resazurin fluorescence viability; inhibition, % at 10 µM; 200,000 compounds, 9% hits; AID 1063; in the data active = inhibition above about 50%;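 also: promastigotes grown with compound for 44 hours at 28 °C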
Cl transport mod – KCC2 (human) Cl- transport modulation. Q9H2X9. KCC2 cells, thallium flux FluoZin-2 fluorescence. B-score of Tl+ flux slope (higher = more flux/activation; lower = inhibition) at 10 µM. 190,000 compounds, 2.2% hits. AID 1456;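 active = thallium flux slope and its plate-corrected score both differing from the plate sample mean at a set confidence after two filtering rounds, in either direction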;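 also: slope of fluorescence scaled to starting intensity during 10 to 20 s after thallium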
Target sequence (Q9H2X9 whole entry, looked up): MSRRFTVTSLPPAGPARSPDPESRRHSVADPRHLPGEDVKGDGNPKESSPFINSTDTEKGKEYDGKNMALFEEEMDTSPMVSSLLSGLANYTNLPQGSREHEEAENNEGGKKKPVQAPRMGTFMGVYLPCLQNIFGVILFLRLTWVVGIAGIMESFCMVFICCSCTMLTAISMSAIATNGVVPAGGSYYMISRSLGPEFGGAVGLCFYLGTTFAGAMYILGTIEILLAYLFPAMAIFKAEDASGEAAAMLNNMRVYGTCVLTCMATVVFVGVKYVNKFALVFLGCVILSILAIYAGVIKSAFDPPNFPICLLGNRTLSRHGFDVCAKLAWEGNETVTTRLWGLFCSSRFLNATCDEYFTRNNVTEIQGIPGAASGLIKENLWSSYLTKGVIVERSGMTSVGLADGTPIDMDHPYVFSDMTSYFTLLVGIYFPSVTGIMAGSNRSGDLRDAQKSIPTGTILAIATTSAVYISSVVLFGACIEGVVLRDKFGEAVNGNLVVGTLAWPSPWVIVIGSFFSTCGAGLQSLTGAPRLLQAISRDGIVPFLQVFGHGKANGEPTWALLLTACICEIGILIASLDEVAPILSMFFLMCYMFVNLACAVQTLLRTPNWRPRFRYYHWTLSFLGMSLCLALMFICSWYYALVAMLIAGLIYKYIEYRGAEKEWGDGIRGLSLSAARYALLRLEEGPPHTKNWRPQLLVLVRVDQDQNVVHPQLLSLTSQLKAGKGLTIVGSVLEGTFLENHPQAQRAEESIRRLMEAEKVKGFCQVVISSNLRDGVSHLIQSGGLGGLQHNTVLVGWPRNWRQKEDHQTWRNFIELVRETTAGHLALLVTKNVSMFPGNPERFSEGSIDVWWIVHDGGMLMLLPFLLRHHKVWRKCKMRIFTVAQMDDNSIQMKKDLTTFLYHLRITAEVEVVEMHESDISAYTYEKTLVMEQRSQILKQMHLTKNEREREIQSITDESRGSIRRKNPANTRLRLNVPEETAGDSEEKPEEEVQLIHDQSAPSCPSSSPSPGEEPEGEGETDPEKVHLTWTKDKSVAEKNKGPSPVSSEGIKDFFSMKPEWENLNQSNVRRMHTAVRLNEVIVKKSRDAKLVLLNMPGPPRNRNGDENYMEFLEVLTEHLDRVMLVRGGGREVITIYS
Numbers without * were called inactive; nt = no result shown. Sampled rows, rich in hits. Any-hit rate of the full collection: about 12%.

SMILES	WT yeast gro inh	Diaph inh CS	Diaph act CS	ROMK primary	Lmaj promast	Cl transport mod
COc1ccc(Nc2nc(C(=O)N3CCc4ccccc4C3)cs2)cc1	75.3*	nt	nt	nt	14.3	-0.971
COC(=O)C1=C(C)NC(C)=C(C(=O)OC)C1c1ccc(-c2cc(Cl)ccc2Cl)o1	38.3	22.0	0.8	0.351	6.6	0.48
Cn1cc(S(=O)(=O)Nc2ccc(Br)cc2F)c(=O)n(C)c1=O	3.0	-1.0	1	nt	-1.4	-0.123
COc1cccc(/C=N/NC(N)=S)c1OCc1ccccc1Cl	-5.3	22.3	0.8	0.839	30.4	0.743
O=C(Nc1cccc([N+](=O)[O-])c1)C12CC3CC(C1)CC(n1cnc([N+](=O)[O-])n1)(C3)C2	2.9	18.6	0.8	nt	75.8*	-0.0169
COc1ccc(OC)c(/C=N/NC(=O)c2cc3c(OC)c(OC)ccc3[nH]2)c1	9.5	37.9	0.6	0.0294	72.5*	-0.0312
Cc1ccc(C2=N/C(=C/c3cccs3)C(=O)N2Nc2ccccc2)cc1	43.6	17.7	0.8	-0.357	5.7	nt
Cc1ccc2nc(CSc3nnc(Nc4ccccc4F)s3)cc(=O)n2c1	-6.4	6.9	0.9	0.00649	1.4	0.0576
COc1cccc(C2N(c3cccc(Cl)c3)C(=O)C3CCCN32)c1 (stereo not given)	-6.4	5.0	0.9	nt	-2.9	-0.148
COc1ccc(NC(=S)NC(NC(=O)c2cccc(Cl)c2)C(Cl)(Cl)Cl)c([N+](=O)[O-])c1 (stereo not given)	39.1	23.4	0.8	nt	93.8*	0.691
CC(=O)Nc1ccc(NC(=O)C23CC4CC(C2)CC(n2cnc(Br)n2)(C4)C3)cc1	0.0	-2.0	1	0.106	0.0	0.768
Cc1ccc2[nH]c(=O)c(CN(Cc3ccccc3)Cc3nnnn3C3CCCC3)cc2c1	24.6	26.5	0.7	-2.47	53.4*	-0.0547
O=C(CCN1C(=O)C2C3C=CC(C3)C2C1=O)N1CCN(c2ccccn2)CC1 (stereo not given)	-5.8	7.4	0.9	nt	-3.8	0.245
Cc1ccc(NC(/C=C/N(C)C)=C/C(=O)C(F)(F)F)c(C)c1	80.3*	28.5	0.7	-0.56	30.2	-1.39
COc1ccc(Cc2nnc(Nc3c(C)cccc3C)o2)cc1OC	nt	nt	nt	0.247	nt	-1.07
Cc1ccc(S(=O)(=O)N2CCN(C(=O)CN3CCc4ccccc4C3)CC2)cc1	-3.2	9.3	0.9	-1.21	87.5*	nt
CCOC(=O)c1c(C)nc2ccc(Cl)cc2c1-c1ccccc1	63.8*	18.4	0.8	-0.326	50.8*	-0.677
CCCCCCCCCCn1c2c(c(=N)c3c1CCC3)CCC2	2.6	-14.9	1.1	nt	100.5*	0.591
CN(C)C=Nc1ccccc1C1C=NNC1=O (stereo not given)	nt	nt	nt	0.0771	nt	1.29
CCOC(=O)C1CCCN(C(=O)c2sc3nc(C)nc(N(CC)CC)c3c2C)C1 (stereo not given)	-5.2	9.5	0.9	nt	2.1	-0.729
CC1=CC(=O)C(C(C)C)=C/C1=N/OC(=O)c1cccc([N+](=O)[O-])c1	-0.7	1.7	1	-0.074	100.4*	-0.0466
COc1ccc(-c2noc(CSc3nnc(Cc4ccccc4)n3-c3ccc(Cl)cc3)n2)cc1	60.3*	23.3	0.8	nt	17.7	nt
Cc1ccc2nc(NC(=O)COC(=O)CSc3nc(C)cc(C)n3)sc2c1	-7.4	25.2	0.7	nt	-1.9	-0.0589
CCOC(=O)c1ccc(NC(=S)N(CCN2CCCCCC2)Cc2cccs2)cc1	18.4	-0.1	1	1.25	96.5*	-0.285
COC(=O)N=Nc1c(O)n(Cc2ccccc2)c2ccccc12	nt	nt	nt	-0.546	nt	0.373
SMILES	WT yeast gro inh	Diaph inh CS	Diaph act CS	ROMK primary	Lmaj promast	Cl transport mod
Cc1ccc2[nH]c(=O)c(CN(Cc3nnnn3C3CCCC3)C3CCCCC3)cc2c1	1.6	23.4	0.8	-0.76	49.3	0.868
CCn1c(/C=C/N(C(C)=O)c2ccccc2)[n+](CC)c2ccc(Cl)cc21	1.0	15.4	0.8	0.0276	17.9	-0.0342
O=[N+]([O-])c1cccc(CNC2CCCCCC2)c1	8.4	5.6	0.9	-0.00431	86.2*	0.00718
CCN1CCN(C(=O)c2ccc(Sc3ccccc3Cl)c([N+](=O)[O-])c2)CC1	-14.4	13.9	0.9	-1.94	88.7*	-0.0949
Cc1csc2c(=O)sc(NC(=O)c3cccs3)nc12	nt	nt	nt	-0.312	nt	0.493
CC1CCN(CCCCOc2ccc(C(=O)c3ccccc3)cc2)CC1	1.7	8.0	0.9	-2.19	99.1*	0.709
COC(=O)c1cc(NC(=O)CC2SC(=Nc3ccccc3)N(CCc3c[nH]c4ccccc34)C2=O)cc(C(=O)OC)c1 (stereo not given)	8.0	28.4	0.7	0.289	99.2*	-0.491
